Assay results taken from paper PMC4195389 (Journal of the American Chemical Society, 2014).

Tests used:
[1] = tested on: HCT116N and HCT116O cells; assay: MTT cytotoxicity assay; type: cell-based; conditions: 72 h
Procedure, shortened: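 HCT116N and HCT116O cells are seeded at 50,000 cells/well in 96-well format and exposed to test compound for 72 h. MTT labelling follows for 4 h at 37 °C under 5% CO2, and formazan is dissolved in acidified SDS. The read-out is A570 minus A690 background. Percent viability is formazan of treated over untreated cells. Differential cytotoxicity is the difference in percent viability between the two lines.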

[2] = tested on: HCT116N cells (MMR-proficient) and HCT116O cells (MMR-deficient); type: cell-based
[3] = tested on: DNA hairpin 5′-[…]-3′ with CC mismatch; assay: Covalent DNA binding assay; conditions: 30 min at 37 °C; neutral phosphate buffer or 5 mM glutathione
[4] = Metalloinsertor pH titrations; type: physicochemical; conditions: chrysi immine proton; ambient temperature, 0.1 M NaCl; racemic mixtures
Procedure, shortened: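 Test compound at 25 μM in 0.1 M NaCl is titrated from about pH 4.5 to 10.5 and back with 6 mM NaOH or 10 mM HCl, with pH followed by electrode. A UV-vis spectrum is recorded after each addition. Absorbance at one strongly changing wavelength is plotted against pH, and pKa is taken from the inflection of the sigmoid. Values from three separate experiments are pooled and averaged.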

[5] = tested on: matched sites in the DNA duplex; assay: Binding competition gels with [Rh; conditions: competition with 4 μM [Rh(bpy)2(phi)]3+; up to 1:15 DNA:complex; data not shown
[6] = tested on: 36-mer DNA duplex containing a CC mismatch; type: binding
[7] = tested on: HCT116O cells (MMR-deficient); assay: Cell death mode flow cytometry assay; type: cell-based; conditions: 72 h
Procedure, shortened: (§1)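 HCT116 cells, grown in RPMI 1640 with 10% FBS, glutamine, non-essential amino acids, pyruvate, penicillin/streptomycin and 400 μg/mL G418 at 37 °C under 5% CO2, are exposed to test compound (0–0.5 μM) for 72 h. They are then trypsinized, washed in cold PBS, pelleted and resuspended in PBS at 10^6 cells/mL. Staining is 30 min with propidium iodide (1 μg/mL final) plus YO-PRO-1 (50 nM final). Flow-cytometry events are gated as live, apoptotic, necrotic or dead.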

[8] = tested on: HCT116N cells (MMR-proficient); assay: Cell death mode flow cytometry assay; type: cell-based; conditions: 72 h
Procedure, shortened: as §1

Compound | optimal concentration for differential cytotoxicity [1] [nM] | concentration required for optimal differential activity [2] [µM] | differential inhibition (difference in %BrdU incorporation between HCT116N and HCT116O cells) [2] [%] | pKa [4] | other results
[Rh(chrysi)(phen)(PPE)]Cl2 [[Rh(chrysi)(phen)(PPE)]^2+] | 720 | 1 | 53 ± 7 | 8.9 ± 0.4 | covalent DNA binding [3]: no covalent DNA binding
N.N.[Cl][Pt][Cl] [cisplatin, cis-diamminedichloroplatinum, reference compound] | – | – | – | – | concentration required for optimal biological activity [2]: 6 μM
Δ-[Rh(chrysi)(phen)(DPE)]^2+ | – | – | – | – | binding at matched sites [5]: no binding at matched sites; lower binding affinity for mismatched DNA as compared to Δ-[Rh(bpy)2(chrysi)]3+ [6]: ~5 fold
[Rh(chrysi)(phen)(PPO)]Cl2 [[Rh(chrysi)(phen)(PPO)]^2+] | 320 | 0.3 | 62 ± 2 | 8.3 ± 0.3 | mode of cell death ([7]; 0.2 or 0.5 μM, HCT116O versus HCT116N): induces necrosis preferentially in the MMR-deficient HCT116O cell line; live cells ([7]; HCT116O, 0.2 μM): 28 ± 6%; necrotic cells ([7]; HCT116O, 0.2 μM): 13 ± 2%; cells in the apoptotic region ([7]; HCT116O, following metalloinsertor treatment): 17 ± 7%; live cells ([8]; 0.2 μM): 57 ± 7%; cells in the apoptotic region ([8]; following metalloinsertor treatment): 25 ± 7%
[Rh(chrysi)(phen)(DPE)]Cl2 [[Rh(chrysi)(phen)(DPE)]^2+] | 6000 | 3 | 55 ± 2 | 8.7 ± 0.2 | –
[Rh(chrysi)(phen)(PyOctanol)]Cl2 [[Rh(chrysi)(phen)(PyOctanol)]^2+] | 480 | – | – | – | –
Λ-[Rh(chrysi)(phen)(DPE)]^2+ | – | – | – | – | binding at matched sites [5]: no binding at matched sites
[Rh(HDPA)2(chrysi)]^3+ [reference compound] | 25000 | 10 | – | – | –
